Sampled rows, rich in hits. Any-hit rate of the full collection: about 3.8%.
FGF22 binding: binders of human FGF22 protein, primary screen, FGF22 synaptogenesis inhibitor project, biophysical, thermal shift, single point. recombinant FGF22 thermal shift, SYPRO orange fluorescence; percent of sucrose octasulfate shift, DMSO zero. activity (Tm shift, normalised), % at 9.99 µM. hit rate 1.5% among 340,000. AID 651658, 2012;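 active = mean Tm shift, scaled 0 neutral to 100 positive control, at about 1.3% or above, every replicate too, limit read from the data; inconclusive = no clear call, values can overlap the other calls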
Target sequence (Q9HCT0 whole entry, looked up): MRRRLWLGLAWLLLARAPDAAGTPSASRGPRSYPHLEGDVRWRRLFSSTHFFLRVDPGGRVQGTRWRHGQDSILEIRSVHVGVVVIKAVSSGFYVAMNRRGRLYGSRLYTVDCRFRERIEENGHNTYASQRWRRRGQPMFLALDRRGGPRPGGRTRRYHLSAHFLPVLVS
SIRT5 inh: SIRT5 desuccinylase inhibitors, primary screen, biochemical, fluorescence imaging, single point, set 5 | NAD-dependent protein deacylase sirtuin-5, mitochondrial (Homo sapiens), Q9NXA8 | Purified SirT5, succinyl-peptide AMC, trypsin-coupled fluorescence | inhibition, % at 15 µM | hit rate 1.1% among 330,000 | AID 652115, 2013; in the data active = inhibition above about 15%; inconclusive = no clear call, values can overlap the other calls
Target sequence (Q9NXA8 whole entry, looked up): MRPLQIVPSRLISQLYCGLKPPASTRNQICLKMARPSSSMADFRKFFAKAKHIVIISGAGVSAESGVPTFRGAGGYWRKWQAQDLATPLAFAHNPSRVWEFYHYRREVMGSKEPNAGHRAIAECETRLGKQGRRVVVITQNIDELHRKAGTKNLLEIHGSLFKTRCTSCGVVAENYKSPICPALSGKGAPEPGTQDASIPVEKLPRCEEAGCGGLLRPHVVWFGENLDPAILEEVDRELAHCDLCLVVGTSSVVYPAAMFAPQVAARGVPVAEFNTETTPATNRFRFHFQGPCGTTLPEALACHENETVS
DENV2 CPE rescue: inhibitors of DENV2 cytopathic effect, primary screen, cell-based, plate reader, single concentration; DENV2-infected cells, cytopathic effect rescue; CPE inhibition, % at 9.99 µM; AID 651640, 2012; hit rate 1.7% among 350,000; in the data active = CPE inhibition above about 20%, passing the limit was not always enough; inconclusive = no clear call, values can overlap the other calls; tested in BHK-21 cells;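 also: 0% = median of neutral control wells and 100% = median of positive control wells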
XiGFP reactiv: activators of inactive X chromosome reactivation, primary screen, imaging, XiGFP fibroblasts, GFP high-content imaging, set 2; XiGFP mouse fibroblasts, % GFP-positive cells imaging, 3 d; cells co-treated with 5-aza-dC sensitizer; scaled so ellipticine positive control = 100%; activation, % at 7.58 µM; hit rate 0.055% among 360,000;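 active = mean normalized replicate activation at least 10% and every replicate at or above 10%; inconclusive = only one of the two criteria met; inactive = mean below 10% and not all replicates reach 10%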;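 also: 0% = median of on-plate neutral control wells and 100% = ellipticine 6 µM median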
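Material: SV40-immortalized XiGFP fibroblast cells, line 68-5-11 | Buffer or medium: DMEM containing 5-aza-dC | Dosing: One concentration, pinned | Times: 3 d treatment, 15 min room-temperature fixation | Controls: Ellipticine 6 µM positive control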
ARNT-TACC3 inh: disruptors of ARNT/TACC3 protein interaction, primary screen, biochemical, AlphaScreen, single concentration | Transforming acidic coiled-coil-containing protein 3 (Homo sapiens), Q9Y6A5 | AlphaScreen His-ARNT PAS-B/GST-TACC3 binding, luminescence; TACC3 fragment carries E629A point mutation | inhibition, % at 9.99 µM | hit rate 0.66% among 390,000;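 active = mean inhibition of replicates at least 50% and at least half of replicates each reaching 50%; inconclusive = half or more replicates reach 50% but mean below 50%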;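 also: 0% = complete ARNT plus TACC3 wells and 100% = ARNT alone without TACC3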
FN deposit inh: inhibitors of fibronectin matrix deposition, primary screen, AH1F cells, Alexa488-fibronectin fluorescence, plate reader. AH1F fibroblasts, overnight. inhibition, % at 12.6 µM. hit rate 0.086% among 350,000;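 active = mean inhibition across replicates of 30% or more, regardless of how many single replicates reach that level; inconclusive = mean under 30% yet at least half of replicates reach 30%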;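 also: positive control wells lacked labelled fibronectin entirely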
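material = AH1F fibroblast monolayer depositing Alexa488-labelled fibronectin into matrix | amount = 10000 AH1F cells/well | buffer or medium = DMEM plus 2% serum, read in PBS | incubation = 1 h cell adhesion before compound, then overnight fibronectin incubation | detection = fluorescence at 485 nm excitation, 525 nm emission | evaluation = percent inhibition as loss of matrix-bound fibronectin fluorescence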
Numbers without * were called inactive; ? = inconclusive; / = not tested or not shown; ! = not confirmed by another sample.

SMILES | FGF22 binding | SIRT5 inh | DENV2 CPE rescue | XiGFP reactiv | ARNT-TACC3 inh | FN deposit inh
CO[C@@H]1CN(C)C(=O)c2ccc(NC(=O)c3cc(C)on3)cc2OC[C@@H](C)N(C(C)=O)C[C@H]1C | 0 | -2 | 12 | 0 | 4 | -16
COc1ccccc1CN1C[C@H](C)[C@H](OC)CN(C)C(=O)c2ccc(NC(C)=O)cc2OC[C@@H]1C | 0 | 0 | 12 | 0 | -13 | 1
CC(C)(C)c1nnc2sc(SCC(=O)N3CCc4ccccc43)nn2c1=O | 43* | 1 | 2 | 0 | 1 | 2
Cc1cc(NC(=O)Cn2ccsc2=N)c([N+](=O)[O-])cc1C | 43* | 2 | 0 | 0 | / | -16
Cc1ccc(C)c(NC(=O)CN2C(=O)C3CC=CCC3C2=O)c1 (centres undefined) | 0 | 11 | 45* | 0 | / | -10
CCC(C)[C@H](NC(=O)[C@@H]1Cc2ccccc2CN1)C(=O)NCc1ccc(C)cc1 (some centres undefined) | 0 | 0 | 92* | 4 | / | 1
Cc1noc(C)c1NC(=O)N(C)C[C@@H]1Oc2c(NS(=O)(=O)c3ccccc3)cccc2C(=O)N([C@@H](C)CO)C[C@@H]1C | 0 | 4 | 125* | -1 | -2 | /
c1ccc2c(CN3CCOCC3)csc2c1 | 0 | 1 | / | 0 | -4 | 3
CC1(C)COC(c2ccc(F)c([N+](=O)[O-])c2)=N1 | 0 | -4 | 34* | 0 | / | -2
Cc1cc(CN(C)C(=O)CC2C(=O)NCCN2CC(c2ccccc2)c2ccccc2)on1 (centres undefined) | 42 | -4 | 1 | 0 | -2 | -7
CO[C@H]1CN(C)C(=O)c2cc(NC(=O)Nc3ccccc3)ccc2OC[C@H](C)N(C(=O)CC2CC2)C[C@@H]1C | 0 | 3 | 4 | 0 | -2 | 28
Cc1ccc([N+](=O)[O-])cc1S(=O)(=O)n1ccnc1C | 43* | -1 | -3 | 0 | 11 | 4
CC[C@@H]1C/C=C\C[C@H](c2ccc(F)cc2)NC(=O)CCC(=O)N1 | / | / | / | 0 | / | -7
Cn1c(-c2ccccc2)c(C(=O)CCl)c2ccccc21 | 44* | -4 | -5 | 0 | 27 | -1
CCCOC(=O)c1ccc(NC(=O)c2ccccc2[N+](=O)[O-])cc1 | 43* | -2 | -9 | 1 | 4 | -2
O=C(Nc1nc2c(s1)CCCC2)c1ccc2ncsc2c1 | 1.7* | -5 | -3 | 0 | -5 | -9
Cc1cccc(C)c1NC(=S)Nc1ccc(Cl)c(Cl)c1 | 43* | 0 | -2 | 0 | 2 | -9
COc1ccc(NC(=O)N(C)C[C@@H]2Oc3cc(-c4ccc(C)cc4)ccc3S(=O)(=O)N([C@@H](C)CO)C[C@H]2C)cc1 | 0 | 9 | 2 | 0 | 2 | /
CN(C)S(=O)(=O)Oc1ccsc1C(=O)Nc1ccccc1Cl | / | / | / | / | -9 | 0
COCC(=O)N1C[C@H](C)[C@H](OC)CN(C)C(=O)c2ccc(NC(=O)Nc3ccccc3)cc2OC[C@H]1C | / | / | / | 0 | / | 10

Assay outcomes deposited in PubChem by Broad Institute.
